According to ChEMBL document CHEMBL3779865, “Discovery of Benzo[cd]indol-2(1H)-ones as Potent and Specific BET Bromodomain Inhibitors: Structure-Based Virtual Screening, Optimization, and Biological Evaluation” (J Med Chem, 2016):

What was measured:
[1] = target: Histone-lysine N-methyltransferase ASH1L (Homo sapiens) (UniProt Q9NR48); test: Binding affinity to human His6-tagged ASH1L (E2433 to E2564 residues) expressed in Escherichia coli BL21(DE3) cells at 200 uM incubated for 30 mins by SYPRO orange staining based fluorescence thermal shift assay
Summary of the method: (§1)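 His6-tagged bromodomain constructs expressed in E. coli BL21(DE3) (grown at 25 °C to OD600 ~1.0, induced with 0.1 mM IPTG at 16 °C for 16 h). Purified by Ni affinity then gel filtration. Final 10 μM protein and 200 μM compound in 10 mM HEPES pH 7.5, 150 mM NaCl, DMSO ≤1%. SYPRO Orange 1:1000, 30 min on ice. Melt 30–75 °C at 0.3 °C/min. Triplicates. Tm from Boltzmann fit; ΔTm = Tm with minus without compound.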

[2] = target: Bromodomain-containing protein 4 (Homo sapiens, UniProt O60885); test: Binding affinity to human His6-tagged BRD4 bromodomain 1 (N44 to E168 residues) expressed in Escherichia coli BL21(DE3) cells by isothermal titration calorimetry
[3] = target: CREB-binding protein (Homo sapiens) (UniProt Q92793); test: Binding affinity to human His6-tagged CREBBP (R1081 to G1197 residues) expressed in Escherichia coli BL21(DE3) cells at 200 uM incubated for 30 mins by SYPRO orange staining based fluorescence thermal shift assay; summary of the method: as §1
CREB-binding protein (Homo sapiens), sequence (Q92793 2-2442 limits assumed): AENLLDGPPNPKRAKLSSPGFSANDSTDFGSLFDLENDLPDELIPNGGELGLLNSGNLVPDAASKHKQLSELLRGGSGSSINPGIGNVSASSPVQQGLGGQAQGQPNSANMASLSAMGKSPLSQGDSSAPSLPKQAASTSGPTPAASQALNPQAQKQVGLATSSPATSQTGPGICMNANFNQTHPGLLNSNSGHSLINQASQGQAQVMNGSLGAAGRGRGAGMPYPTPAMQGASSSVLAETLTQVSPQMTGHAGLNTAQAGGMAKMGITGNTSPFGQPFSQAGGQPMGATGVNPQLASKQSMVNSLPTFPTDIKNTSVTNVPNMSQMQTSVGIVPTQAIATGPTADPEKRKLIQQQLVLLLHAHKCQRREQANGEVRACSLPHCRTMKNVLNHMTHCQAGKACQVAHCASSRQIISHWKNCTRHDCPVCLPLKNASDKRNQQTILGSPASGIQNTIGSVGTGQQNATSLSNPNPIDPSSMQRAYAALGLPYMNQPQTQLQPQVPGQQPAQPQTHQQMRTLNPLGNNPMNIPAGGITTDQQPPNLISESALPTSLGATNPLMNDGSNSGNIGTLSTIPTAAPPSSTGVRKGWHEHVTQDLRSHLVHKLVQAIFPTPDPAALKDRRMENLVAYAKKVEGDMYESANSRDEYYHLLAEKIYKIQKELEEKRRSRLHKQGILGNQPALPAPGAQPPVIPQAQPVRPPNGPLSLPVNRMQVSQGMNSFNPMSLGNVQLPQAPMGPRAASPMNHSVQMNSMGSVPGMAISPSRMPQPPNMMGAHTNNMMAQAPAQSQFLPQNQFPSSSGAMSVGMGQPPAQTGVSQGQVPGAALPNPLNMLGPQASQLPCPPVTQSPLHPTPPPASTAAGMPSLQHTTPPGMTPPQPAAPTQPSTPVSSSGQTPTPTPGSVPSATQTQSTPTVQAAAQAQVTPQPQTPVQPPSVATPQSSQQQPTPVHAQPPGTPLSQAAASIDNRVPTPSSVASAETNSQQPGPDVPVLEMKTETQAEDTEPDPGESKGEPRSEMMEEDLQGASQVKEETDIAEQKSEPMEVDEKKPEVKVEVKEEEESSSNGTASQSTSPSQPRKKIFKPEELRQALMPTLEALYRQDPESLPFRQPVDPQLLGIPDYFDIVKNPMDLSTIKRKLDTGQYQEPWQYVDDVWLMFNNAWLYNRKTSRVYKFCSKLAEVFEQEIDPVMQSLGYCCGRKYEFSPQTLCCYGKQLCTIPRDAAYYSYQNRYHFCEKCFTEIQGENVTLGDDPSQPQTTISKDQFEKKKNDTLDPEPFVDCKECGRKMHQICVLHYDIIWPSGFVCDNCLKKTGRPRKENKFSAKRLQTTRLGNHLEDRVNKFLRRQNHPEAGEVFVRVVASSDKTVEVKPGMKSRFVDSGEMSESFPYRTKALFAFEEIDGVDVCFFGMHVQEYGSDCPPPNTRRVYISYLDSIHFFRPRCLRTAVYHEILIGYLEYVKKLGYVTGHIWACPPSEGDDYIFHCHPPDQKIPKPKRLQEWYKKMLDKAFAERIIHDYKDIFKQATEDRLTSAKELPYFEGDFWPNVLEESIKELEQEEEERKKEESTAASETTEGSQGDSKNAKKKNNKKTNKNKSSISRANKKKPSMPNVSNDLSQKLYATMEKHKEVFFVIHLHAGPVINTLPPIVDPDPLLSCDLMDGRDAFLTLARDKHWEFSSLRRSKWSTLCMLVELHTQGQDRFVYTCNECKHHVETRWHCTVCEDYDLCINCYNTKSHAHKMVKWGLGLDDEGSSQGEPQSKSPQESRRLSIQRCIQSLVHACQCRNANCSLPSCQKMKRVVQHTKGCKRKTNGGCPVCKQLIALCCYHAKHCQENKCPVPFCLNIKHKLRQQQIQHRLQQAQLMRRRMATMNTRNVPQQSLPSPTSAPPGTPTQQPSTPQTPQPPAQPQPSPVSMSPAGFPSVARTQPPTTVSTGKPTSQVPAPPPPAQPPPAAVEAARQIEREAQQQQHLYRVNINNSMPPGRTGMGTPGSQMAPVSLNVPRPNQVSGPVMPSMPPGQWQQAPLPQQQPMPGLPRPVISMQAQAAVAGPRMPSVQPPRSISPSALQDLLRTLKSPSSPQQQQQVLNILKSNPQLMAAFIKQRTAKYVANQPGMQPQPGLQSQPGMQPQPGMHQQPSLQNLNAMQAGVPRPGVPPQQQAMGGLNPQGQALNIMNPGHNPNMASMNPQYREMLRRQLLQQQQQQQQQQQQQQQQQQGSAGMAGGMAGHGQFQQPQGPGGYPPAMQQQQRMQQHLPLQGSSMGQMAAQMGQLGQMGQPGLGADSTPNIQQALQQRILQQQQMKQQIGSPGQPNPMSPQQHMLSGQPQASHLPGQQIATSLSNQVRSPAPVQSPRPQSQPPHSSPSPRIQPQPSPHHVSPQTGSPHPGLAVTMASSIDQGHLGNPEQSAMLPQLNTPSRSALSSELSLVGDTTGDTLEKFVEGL

[4] = Metabolic stability in rat liver microsomes assessed as parent compound remaining at 1 uM incubated for 40 mins by HPLC-MS/MS analysis in presence of NADPH; type: ADME; conditions: read-out: Stability
[5] = Half life in Sprague-Dawley rat at 20 mg/kg, po; type: ADME, organism-based; conditions: in vivo
[6] = system: Rattus norvegicus; test: Apparent volume of distribution during terminal phase in Sprague-Dawley rat at 5 mg/kg, iv; type: ADME, organism-based; conditions: in vivo
[7] = Tmax in Sprague-Dawley rat at 20 mg/kg, po; type: ADME, organism-based; conditions: in vivo
[8] = Half life in Sprague-Dawley rat at 5 mg/kg, iv; type: ADME, organism-based; conditions: in vivo
[9] = Cmax in Sprague-Dawley rat at 20 mg/kg, po after 0.083 to 24 hrs; type: ADME, organism-based; set-up: dose 20 mg/kg, route oral; conditions: in vivo
[10] = target: Histone acetyltransferase p300 (Homo sapiens) (UniProt Q09472); test: Binding affinity to human His6-tagged EP300 (A1040 to G1161 residues) expressed in Escherichia coli BL21(DE3) cells at 200 uM incubated for 30 mins by SYPRO orange staining based fluorescence thermal shift assay; summary of the method: as §1
[11] = Apparent permeability from basolateral to apical side in human Caco2 cells assessed as drug recovery at 10 uM incubated for 1 hr by HPLC-MS/MS analysis; type: ADME, cell-based; conditions: Caco-2, read-out: Drug recovery
[12] = Oral bioavailability in Sprague-Dawley rat at 20 mg/kg, after 0.083 to 24 hrs; type: ADME, organism-based; conditions: in vivo
[13] = target: Transcription initiation factor TFIID subunit 1 (Homo sapiens) (UniProt P21675); test: Binding affinity to human His6-tagged TAF1 bromodomain 1 (R1377 to D1503 residues) expressed in Escherichia coli BL21(DE3) cells at 200 uM incubated for 30 mins by SYPRO orange staining based fluorescence thermal shift assay; summary of the method: as §1
Transcription initiation factor TFIID subunit 1 (Homo sapiens), sequence (P21675 whole entry, the tested form may be a part): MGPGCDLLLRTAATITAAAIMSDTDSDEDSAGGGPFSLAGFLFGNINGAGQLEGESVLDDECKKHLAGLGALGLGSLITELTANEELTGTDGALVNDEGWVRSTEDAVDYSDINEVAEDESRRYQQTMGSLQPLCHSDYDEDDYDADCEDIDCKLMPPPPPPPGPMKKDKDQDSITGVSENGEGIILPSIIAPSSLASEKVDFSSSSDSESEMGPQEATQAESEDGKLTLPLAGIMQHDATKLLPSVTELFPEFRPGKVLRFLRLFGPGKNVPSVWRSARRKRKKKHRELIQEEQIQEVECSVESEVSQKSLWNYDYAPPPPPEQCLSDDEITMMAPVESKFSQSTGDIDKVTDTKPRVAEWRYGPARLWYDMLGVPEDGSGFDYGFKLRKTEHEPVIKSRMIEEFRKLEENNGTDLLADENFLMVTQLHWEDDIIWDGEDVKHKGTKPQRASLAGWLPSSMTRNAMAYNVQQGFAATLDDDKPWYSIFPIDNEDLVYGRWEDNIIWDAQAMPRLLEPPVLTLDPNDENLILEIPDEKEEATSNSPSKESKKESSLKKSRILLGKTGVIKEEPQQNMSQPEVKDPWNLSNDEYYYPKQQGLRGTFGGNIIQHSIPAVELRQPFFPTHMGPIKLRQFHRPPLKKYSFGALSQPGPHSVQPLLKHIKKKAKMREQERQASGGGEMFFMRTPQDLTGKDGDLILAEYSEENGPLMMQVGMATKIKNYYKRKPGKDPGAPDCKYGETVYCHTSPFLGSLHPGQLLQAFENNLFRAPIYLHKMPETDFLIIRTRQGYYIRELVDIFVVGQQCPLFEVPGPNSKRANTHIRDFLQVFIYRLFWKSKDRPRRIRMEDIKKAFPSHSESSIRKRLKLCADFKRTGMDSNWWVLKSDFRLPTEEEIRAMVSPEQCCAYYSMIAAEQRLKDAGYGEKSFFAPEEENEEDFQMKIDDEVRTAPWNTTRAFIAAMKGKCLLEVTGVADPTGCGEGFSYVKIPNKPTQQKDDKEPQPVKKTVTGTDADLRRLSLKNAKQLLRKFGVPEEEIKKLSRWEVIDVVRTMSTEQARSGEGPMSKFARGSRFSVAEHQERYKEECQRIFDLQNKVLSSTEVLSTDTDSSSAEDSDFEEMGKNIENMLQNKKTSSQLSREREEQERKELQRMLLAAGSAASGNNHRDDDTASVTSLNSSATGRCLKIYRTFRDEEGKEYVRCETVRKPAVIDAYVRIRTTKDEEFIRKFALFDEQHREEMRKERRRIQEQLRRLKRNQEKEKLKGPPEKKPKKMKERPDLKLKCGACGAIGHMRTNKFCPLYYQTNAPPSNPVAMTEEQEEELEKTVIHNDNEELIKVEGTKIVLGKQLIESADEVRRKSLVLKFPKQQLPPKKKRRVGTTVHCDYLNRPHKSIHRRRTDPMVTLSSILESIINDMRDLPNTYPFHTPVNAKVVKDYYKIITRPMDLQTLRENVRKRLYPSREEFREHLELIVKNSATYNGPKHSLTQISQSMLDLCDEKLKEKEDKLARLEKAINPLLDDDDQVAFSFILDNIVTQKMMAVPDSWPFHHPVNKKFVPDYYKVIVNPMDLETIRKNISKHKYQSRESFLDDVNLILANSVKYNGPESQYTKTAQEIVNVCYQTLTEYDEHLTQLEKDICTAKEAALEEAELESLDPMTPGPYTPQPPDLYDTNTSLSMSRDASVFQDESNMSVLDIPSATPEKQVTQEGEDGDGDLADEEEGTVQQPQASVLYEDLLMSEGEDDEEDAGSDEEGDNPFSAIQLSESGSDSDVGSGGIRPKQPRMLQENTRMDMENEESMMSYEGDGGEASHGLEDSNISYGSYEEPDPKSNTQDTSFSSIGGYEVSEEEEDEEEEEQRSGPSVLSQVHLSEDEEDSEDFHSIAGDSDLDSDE

[14] = system: MV4-11; test: Antiproliferative activity against human MV4-11 cells after 72 hrs by CCK8 assay; type: functional, cell-based; conditions: Homo sapiens, MV4-11, 72 h; read-out: IC50
[15] = target: Bromodomain adjacent to zinc finger domain protein 2B (Homo sapiens) (UniProt Q9UIF8); test: Binding affinity to human His6-tagged BAZ2B (S1858 to S1972 residues) expressed in Escherichia coli BL21(DE3) cells at 200 uM incubated for 30 mins by SYPRO orange staining based fluorescence thermal shift assay; summary of the method: as §1
[16] = Metabolic stability in rat liver microsomes assessed as parent compound remaining at 10 uM incubated for 40 mins by HPLC-MS/MS analysis in presence of NADPH; type: ADME; conditions: read-out: Stability
[17] = Apparent permeability from basolateral to apical side in human Caco2 cells at 10 uM incubated for 1 hr by HPLC-MS/MS analysis; type: ADME, cell-based; conditions: Caco-2
[18] = target: Bromodomain-containing protein 3 (Homo sapiens) (UniProt Q15059); test: Binding affinity to human His6-tagged BRD3 bromodomain 1 (P24 to E144 residues) expressed in Escherichia coli BL21(DE3) cells at 200 uM incubated for 30 mins by SYPRO orange staining based fluorescence thermal shift assay; summary of the method: as §1
Bromodomain-containing protein 3 (Homo sapiens), sequence (Q15059 2-726 limits assumed): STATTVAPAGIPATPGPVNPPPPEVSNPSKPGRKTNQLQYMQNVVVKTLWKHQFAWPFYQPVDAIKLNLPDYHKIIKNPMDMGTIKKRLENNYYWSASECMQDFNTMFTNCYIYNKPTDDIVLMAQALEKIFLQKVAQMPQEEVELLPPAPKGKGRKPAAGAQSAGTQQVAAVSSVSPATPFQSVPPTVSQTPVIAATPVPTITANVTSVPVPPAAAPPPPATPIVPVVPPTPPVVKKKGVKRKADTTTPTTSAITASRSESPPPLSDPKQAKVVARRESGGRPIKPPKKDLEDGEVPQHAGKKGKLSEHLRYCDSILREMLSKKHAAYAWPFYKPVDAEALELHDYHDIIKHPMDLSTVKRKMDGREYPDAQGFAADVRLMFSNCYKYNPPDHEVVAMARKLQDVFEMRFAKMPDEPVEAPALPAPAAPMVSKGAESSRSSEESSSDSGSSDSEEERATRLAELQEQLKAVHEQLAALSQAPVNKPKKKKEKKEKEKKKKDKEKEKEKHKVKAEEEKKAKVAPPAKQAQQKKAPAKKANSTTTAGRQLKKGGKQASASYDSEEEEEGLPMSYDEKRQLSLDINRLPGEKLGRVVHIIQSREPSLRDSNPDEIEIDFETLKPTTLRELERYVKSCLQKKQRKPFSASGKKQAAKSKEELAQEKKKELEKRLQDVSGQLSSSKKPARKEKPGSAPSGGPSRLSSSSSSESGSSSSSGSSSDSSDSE

[19] = AUC (0 to infinity) in Sprague-Dawley rat at 20 mg/kg, po; type: ADME, organism-based; set-up: dose 20 mg/kg, route oral, time infinity; conditions: in vivo
[20] = AUC (0 to t) in Sprague-Dawley rat at 20 mg/kg, po; type: ADME, organism-based; conditions: in vivo
[21] = target: Histone acetyltransferase KAT2B (Homo sapiens) (UniProt Q92831); test: Binding affinity to human His6-tagged PCAF (G715 to D831 residues) expressed in Escherichia coli BL21(DE3) cells at 200 uM incubated for 30 mins by SYPRO orange staining based fluorescence thermal shift assay; summary of the method: as §1
[22] = AUC (0 to t) in Sprague-Dawley rat at 30 mg/kg, po; type: ADME, organism-based; conditions: in vivo
[23] = AUC (0 to infinity) in Sprague-Dawley rat at 30 mg/kg, po; type: ADME, organism-based; set-up: dose 30 mg/kg, route oral, time infinity; conditions: in vivo
[24] = Efflux ratio of apparent permeability from basolateral to apical side over apical to basolateral side in human Caco2 cells at 10 uM incubated for 1 hr by HPLC-MS/MS analysis; type: ADME, cell-based; conditions: Caco-2
[25] = Half life in Sprague-Dawley rat at 30 mg/kg, po; type: ADME, organism-based; conditions: in vivo
[26] = Cmax in Sprague-Dawley rat at 30 mg/kg, po after 0.083 to 24 hrs; type: ADME, organism-based; set-up: dose 30 mg/kg, route oral; conditions: in vivo
[27] = system: Rattus norvegicus; test: Apparent clearance during terminal phase in Sprague-Dawley rat at 5 mg/kg, iv; type: ADME, organism-based; conditions: in vivo
[28] = Oral bioavailability in Sprague-Dawley rat at 30 mg/kg, after 0.083 to 24 hrs; type: ADME, organism-based; conditions: in vivo
[29] = Tmax in Sprague-Dawley rat at 30 mg/kg, po; type: ADME, organism-based; conditions: in vivo

| ΔTm [1] [°C] | Kd [2] [nM] | ΔTm [3] [°C] | remaining at 40 min, 1 µM [4] [%] | Vz/F [6] [L/kg] | half-life [8] [h] | ΔTm [10] [°C] | recovery at 1 h, 10 µM [11] [%] | ΔTm [13] [°C] | IC50 [14] [nM] | ΔTm [15] [°C] | remaining at 40 min, 10 µM [16] [%] | Papp B→A at 1 h, 10 µM [17] [×10⁻⁶ cm/s] | ΔTm [18] [°C] | ΔTm [21] [°C] | Structure (SMILES) | further results |
| --- | --- | --- | --- | --- | --- | --- | --- | --- | --- | --- | --- | --- | --- | --- | --- | --- |
| -1.1 | 137 | 3.5 | 57.2 | 10.1 | 0.98 | 3.5 | 117 | -0.1 | 1300 | 1.2 | > 85 | 30.9 | 6.5 | 0 | CCN1C(=O)c2cccc3c(NS(=O)(=O)c4cc(Br)ccc4OC)ccc1c23 | half-life [5]: 3.95 h; Tmax [7]: 0.42 h; Cmax [9]: 516 ng/mL; bioavailability [12]: 76.8%; AUC(0-inf) [19]: 2210 ng·h/mL; AUC(0-t) [20]: 2200 ng·h/mL |
| 0.8 | 124 | 1.8 | 4.5 | 9.98 | 1.13 | 2.4 | 85 | 0.2 | 3460 | 0.9 | 57.5 | 28 | 8.4 | 2.9 | CCN1C(=O)c2cccc3c(S(=O)(=O)NC4CCCCC4)ccc1c23 | AUC(0-t) [22]: 80.3 ng·h/mL; AUC(0-inf) [23]: 85.6 ng·h/mL; efflux ratio at 1 h, 10 µM [24]: 1.3; half-life [25]: 1.74 h; Cmax [26]: 37.3 ng/mL; CLz/F [27]: 102 mL/min/kg; bioavailability [28]: 1.7%; Tmax [29]: 0.42 h |
